Laboratory results taken from ChEMBL document CHEMBL4715841, “Discovery of dihydropyrazino-benzimidazole derivatives as metabotropic glutamate receptor-2 (mGluR2) positive allosteric modulators (PAMs)” (Eur J Med Chem, 2020).

Legend:
[1] = target: Metabotropic glutamate receptor 2 (Homo sapiens, UniProt Q14416)
Cytochrome P450 2C19 = Cytochrome P450 2C19 (Homo sapiens, UniProt P33261); test: Inhibition of CYP2C19 (unknown origin); type: ADME
Method in brief: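 Isoform-specific CYP450 inhibition, reported as IC50 in µM.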

Chain of Metabotropic glutamate receptor 2 (Q14416 whole entry): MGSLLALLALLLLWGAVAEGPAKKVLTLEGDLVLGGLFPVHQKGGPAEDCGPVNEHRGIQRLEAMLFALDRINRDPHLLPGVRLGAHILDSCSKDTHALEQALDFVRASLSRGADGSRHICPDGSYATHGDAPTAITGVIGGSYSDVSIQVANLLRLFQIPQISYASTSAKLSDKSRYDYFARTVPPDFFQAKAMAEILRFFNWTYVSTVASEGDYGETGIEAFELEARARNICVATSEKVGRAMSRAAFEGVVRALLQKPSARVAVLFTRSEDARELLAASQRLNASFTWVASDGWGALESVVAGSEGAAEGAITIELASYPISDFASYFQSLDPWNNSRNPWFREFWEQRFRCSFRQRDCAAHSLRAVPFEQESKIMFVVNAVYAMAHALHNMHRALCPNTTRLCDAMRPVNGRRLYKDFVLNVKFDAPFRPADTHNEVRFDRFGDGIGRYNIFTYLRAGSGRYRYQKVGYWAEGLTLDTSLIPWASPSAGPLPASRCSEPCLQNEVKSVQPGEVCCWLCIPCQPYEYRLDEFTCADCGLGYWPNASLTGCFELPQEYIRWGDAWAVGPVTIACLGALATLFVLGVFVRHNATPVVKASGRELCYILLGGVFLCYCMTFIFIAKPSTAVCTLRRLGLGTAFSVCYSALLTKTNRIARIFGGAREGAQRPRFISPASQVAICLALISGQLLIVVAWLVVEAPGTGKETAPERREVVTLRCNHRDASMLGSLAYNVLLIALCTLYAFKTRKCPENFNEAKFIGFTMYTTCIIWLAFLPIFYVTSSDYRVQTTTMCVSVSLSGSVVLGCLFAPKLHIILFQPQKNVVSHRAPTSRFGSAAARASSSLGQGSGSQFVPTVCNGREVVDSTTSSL
Chain of Cytochrome P450 2C19 (P33261 whole entry, canonical isoform): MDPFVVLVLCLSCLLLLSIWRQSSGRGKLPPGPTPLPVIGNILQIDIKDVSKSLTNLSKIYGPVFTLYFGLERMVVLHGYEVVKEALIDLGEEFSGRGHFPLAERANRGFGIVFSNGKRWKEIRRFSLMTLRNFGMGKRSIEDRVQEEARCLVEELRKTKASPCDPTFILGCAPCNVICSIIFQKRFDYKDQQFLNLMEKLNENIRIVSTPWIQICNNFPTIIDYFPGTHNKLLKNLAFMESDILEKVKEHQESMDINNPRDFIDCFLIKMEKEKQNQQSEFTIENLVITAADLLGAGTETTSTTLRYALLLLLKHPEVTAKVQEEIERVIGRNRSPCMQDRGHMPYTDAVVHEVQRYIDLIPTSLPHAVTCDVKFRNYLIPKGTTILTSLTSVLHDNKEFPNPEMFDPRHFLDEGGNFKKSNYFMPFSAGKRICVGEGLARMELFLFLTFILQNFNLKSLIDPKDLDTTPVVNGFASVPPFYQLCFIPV

SMILES	EC50 [1] [nM]	IC50 (Cytochrome P450 2C19) [nM]
COc1ccccc1C1CCN(Cc2nc3ccccc3n2C)CC1	870	–
c1ccc(CCCCN2CCn3c(nc4ccccc43)C2)cc1	420	–
Fc1cccc(CCN2CCn3c(nc4ccccc43)C2)c1	4700	–
O=C1c2nc3ccccc3n2CCN1CCCCOc1ccc(F)cc1Br	50	–
Fc1cc(C(F)(F)F)ccc1CCCCN1CCn2c(nc3ccccc32)C1	970	–
c1ccc(CCCCCN2CCn3c(nc4ccccc43)C2)cc1	130	–
COc1ccc(CCCCN2CCn3c(nc4ccccc43)C2)cc1	2280	–
Cc1ccc(CCN2CCn3c(nc4ccccc43)C2)cc1	2430	–
Cc1ccccc1OCCCCN1CCn2c(nc3ccccc32)C1=O	90	–
COc1ccc(CCN2CCn3c(nc4ccccc43)C2)cc1	2740	–
O=C1c2nc3ccccc3n2CCN1CCCCOc1ccc(Cl)cc1	70	–
O=C1c2nc3ccccc3n2CCN1CCCCOc1ccc(OC(F)(F)F)cc1	–	> 10000
O=C1c2nc3ccccc3n2CCN1CCCOc1ccc(Cl)c(Cl)c1	90	–
O=C1c2nc3ccccc3n2CCN1CCCCOc1ccc(F)cc1F	50	–
c1ccc(SCCCN2CCn3c(nc4ccccc43)C2)cc1	260	–
N#Cc1ccc(CCCCN2CCn3c(nc4ccccc43)C2)cc1	2400	–
Fc1ccc(SCCCN2CCn3c(nc4ccccc43)C2)cc1	320	–
O=C1c2nc3ccccc3n2CCN1CCCCOc1ccc(C(F)(F)F)cc1	40	–
Brc1ccc(SCCCN2CCn3c(nc4ccccc43)C2)cc1	270	–
Cn1c(CN2CCC(c3ccccc3F)CC2)nc2ccccc21	130	–

Second part, the compound after the results:

EC50 [1] [nM]	IC50 (Cytochrome P450 2C19) [nM]	SMILES
540	–	Fc1cc(Cl)ccc1CCCCN1CCn2c(nc3ccccc32)C1
340	–	Fc1ccc(CCCCN2CCn3c(nc4ccccc43)C2)c(F)c1
170	–	Fc1ccc(OCCCN2CCn3c(nc4ccccc43)C2)cc1Cl
90	–	Fc1ccc(SCCCN2CCn3c(nc4ccccc43)C2)cc1F
350	–	Fc1ccc(SCCCN2CCn3c(nc4ccccc43)C2)c(F)c1
540	–	Fc1ccc(OCCCN2CCn3c(nc4ccccc43)C2)cc1F
1210	–	COc1ccc(CCCCN2CCn3c(nc4ccccc43)C2)c(F)c1
550	–	Clc1ccc(SCCCN2CCn3c(nc4ccccc43)C2)cc1
70	–	Clc1ccc(OCCCN2CCn3c(nc4ccccc43)C2)cc1Cl
